How the values were obtained:
Intestine [1] = test: Biodistribution in ddY mouse intestine at 1 uCi/100 uL, iv after 60 mins by gamma counting; format: ADME, organism-based; settings: in vivo, 1 h
Summary of the method: (§1)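 Normal female ddY mice (5 weeks, about 20 g; n = 4 per group) received radiotracer iv. Organs were removed and weighed at 2–120 min and counted in a γ-counter. Percent dose per gram of wet tissue was calculated against diluted aliquots of the injected material and reported as mean ± SD.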

Stomach [2] = test: Biodistribution in ddY mouse stomach at 1 uCi/100 uL, iv after 2 mins by gamma counting; format: ADME, organism-based; settings: in vivo
Liver [3] = test: Biodistribution in ddY mouse liver at 1 uCi/100 uL, iv after 30 mins by gamma counting; format: ADME, organism-based; settings: in vivo, 0.5 h
Brain [4] = test: Biodistribution in ddY mouse brain at 1 uCi/100 uL, iv after 30 mins by gamma counting; format: ADME, organism-based; settings: in vivo, 0.5 h; summary of the method: as §1
Blood [5] = test: Biodistribution in ddY mouse blood at 1 uCi/100 uL, iv after 120 mins by gamma counting; format: ADME, organism-based; settings: in vivo, 2 h; summary of the method: as §1
Intestine [6] = test: Biodistribution in ddY mouse intestine at 1 uCi/100 uL, iv after 30 mins by gamma counting; format: ADME, organism-based; settings: in vivo, 0.5 h; summary of the method: as §1
Thyroid gland [7] = test: Biodistribution in ddY mouse thyroid at 1 uCi/100 uL, iv after 15 mins by gamma counting; format: ADME, organism-based; settings: in vivo, 0.25 h
Blood [8] = test: Biodistribution in ddY mouse blood at 1 uCi/100 uL, iv after 30 mins by gamma counting; format: ADME, organism-based; settings: in vivo, 0.5 h; summary of the method: as §1
Intestine [9] = test: Biodistribution in ddY mouse intestine at 1 uCi/100 uL, iv after 15 mins by gamma counting; format: ADME, organism-based; settings: in vivo, 0.25 h; summary of the method: as §1
Blood [10] = test: Biodistribution in ddY mouse blood at 1 uCi/100 uL, iv after 15 mins by gamma counting; format: ADME, organism-based; settings: in vivo, 0.25 h; summary of the method: as §1
Lung [11] = test: Biodistribution in ddY mouse lung at 1 uCi/100 uL, iv after 30 mins by gamma counting; format: ADME, organism-based; settings: in vivo, 0.5 h
Brain [12] = test: Biodistribution in ddY mouse brain at 1 uCi/100 uL, iv after 15 mins by gamma counting; format: ADME, organism-based; settings: in vivo, 0.25 h; summary of the method: as §1
Lung [13] = test: Biodistribution in ddY mouse lung at 1 uCi/100 uL, iv after 120 mins by gamma counting; format: ADME, organism-based; settings: in vivo, 2 h
Blood [14] = test: Biodistribution in ddY mouse blood at 1 uCi/100 uL, iv after 60 mins by gamma counting; format: ADME, organism-based; settings: in vivo, 1 h; summary of the method: as §1
[15] = Partition coefficient, log D of the compound; format: physicochemical; settings: octanol/water
Summary of the method: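 Radiotracer partitioned between n-octanol and PBS: vortexed 3 min at room temperature, centrifuged 5 min at 3000 rpm. Weighed samples of the octanol (100 μL) and buffer (500 μL) layers were counted. log D is the log of the ratio of counts per gram, octanol versus PBS.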

Stomach [16] = test: Biodistribution in ddY mouse stomach at 1 uCi/100 uL, iv after 120 mins by gamma counting; format: ADME, organism-based; settings: in vivo, 2 h
Thyroid gland [17] = test: Biodistribution in ddY mouse thyroid at 1 uCi/100 uL, iv after 2 mins by gamma counting; format: ADME, organism-based; settings: in vivo
Kidney [18] = test: Biodistribution in ddY mouse kidney at 1 uCi/100 uL, iv after 15 mins by gamma counting; format: ADME, organism-based; settings: in vivo, 0.25 h; summary of the method: as §1
Kidney [19] = test: Biodistribution in ddY mouse kidney at 1 uCi/100 uL, iv after 120 mins by gamma counting; format: ADME, organism-based; settings: in vivo, 2 h; summary of the method: as §1
Heart [20] = test: Biodistribution in ddY mouse heart at 1 uCi/100 uL, iv after 15 mins by gamma counting; format: ADME, organism-based; settings: in vivo, 0.25 h; summary of the method: as §1
Spleen = test: Biodistribution in ddY mouse spleen at 1 uCi/100 uL, iv after 60 mins by gamma counting; format: ADME, organism-based; settings: in vivo, 1 h
Brain [21] = test: Biodistribution in ddY mouse brain at 1 uCi/100 uL, iv after 120 mins by gamma counting; format: ADME, organism-based; settings: in vivo, 2 h; summary of the method: as §1
Heart [22] = test: Biodistribution in ddY mouse heart at 1 uCi/100 uL, iv after 120 mins by gamma counting; format: ADME, organism-based; settings: in vivo, 2 h; summary of the method: as §1
Heart [23] = test: Biodistribution in ddY mouse heart at 1 uCi/100 uL, iv after 60 mins by gamma counting; format: ADME, organism-based; settings: in vivo, 1 h; summary of the method: as §1
Lung [24] = test: Biodistribution in ddY mouse lung at 1 uCi/100 uL, iv after 2 mins by gamma counting; format: ADME, organism-based; settings: in vivo
Liver [25] = test: Biodistribution in ddY mouse liver at 1 uCi/100 uL, iv after 120 mins by gamma counting; format: ADME, organism-based; settings: in vivo, 2 h

With `CNc1ccc(/C=C/C(=O)/C=C/c2ccc([125I])cc2)cc1` the Drug uptake (Intestine [1]) was 23.62 % ID/g, the Drug uptake (Stomach [2]) was 3.26 % ID/organ and the Drug uptake (Liver [3]) was 23.88 % ID/g. It also gave a Drug uptake (Brain [4]) of 1.38 % ID/g, a Drug uptake (Blood [5]) of 4.46 % ID/g and a Drug uptake (Intestine [6]) of 13.19 % ID/g. The Drug uptake (Thyroid gland [7]) was 28.09 % ID/g, the Drug uptake (Blood [8]) was 4.84 % ID/g and the Drug uptake (Intestine [9]) was 10.33 % ID/g. For the same compound, the Drug uptake (Blood [10]) was 6.02 % ID/g, the Drug uptake (Lung [11]) was 6.18 % ID/g and the Drug uptake (Brain [12]) was 2.62 % ID/g. The Drug uptake (Lung [13]) was 3.9 % ID/g, the Drug uptake (Blood [14]) was 3.35 % ID/g and the logD [15] was 3.55. The Drug uptake (Stomach [16]) was 4.49 % ID/organ, the Drug uptake (Thyroid gland [17]) was 18.2 % ID/g and the Drug uptake (Kidney [18]) was 16.49 % ID/g. The Drug uptake (Kidney [19]) was 13.43 % ID/g, the Drug uptake (Heart [20]) was 4.14 % ID/g and the Drug uptake (Spleen) was 1.52 % ID/g. It also gave a Drug uptake (Brain [21]) of 0.54 % ID/g, a Drug uptake (Heart [22]) of 1.91 % ID/g and a Drug uptake (Heart [23]) of 1.74 % ID/g. It also gave a Drug uptake (Lung [24]) of 9.67 % ID/g and a Drug uptake (Liver [25]) of 27.83 % ID/g.
